This is an account of results in ChEMBL document CHEMBL1135463 (J Med Chem, 2002).

In brackets after ≈: the same amount, converted by molar mass. Activity calls are given as the source filed them. The rule behind the calls is not given here. Where only a bound is given, the exact number is not on record here.

The term MIC denotes the lowest concentration found to suppress growth. Usually GI50 stands for the concentration giving 50% growth inhibition. The inhibition is the relative decrease from the control value, in per cent. As a reminder, the IC50 is the concentration needed to halve the response being measured. Low values mean inhibition by little substance, high ones a need for much substance.

One test concerns Candida albicans. Description: The minimum inhibitory concentration (MIC) that inhibits all visible growth of the Candida albicans (fungus) at 64 ug/mL; NI is no inhibition. The class given is functional, organism-based. A digest of the protocol:
(§1)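 Broth microdilution following NCCLS reference methods (M7-A4 for aerobic bacteria, the yeast broth dilution standard for fungi). MIC is the lowest compound concentration giving optically clear wells, with no visible growth of the test organism.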

A further test has as its system Micrococcus luteus. In words: The minimum inhibitory concentration (MIC) that inhibits all visible growth of the Micrococcus luteus (bacteria) at 64 ug/mL; NI is no inhibition. The class given is functional, organism-based. A digest of the protocol:
as §1

Test [1] deals with DU-145. In words: In vitro growth inhibition of DU-145 (human prostate carcinoma) cell line. In kind it is functional.
Another test concerns MCF7. In words: Cell growth inhibition of breast MCF-7 cells, expressed as 50% reduction in the net protein increase. The settings on record: Homo sapiens. The class given is functional.
Test [2] in a line: In vitro growth inhibition of NCI-H460 (human non-small cell lung carcinoma) cell line. The class given is functional.
In another test the test system is Enterobacter cloacae. Description: The minimum inhibitory concentration (MIC) that inhibits all visible growth of the Enterobacter cloacae (bacteria) at 64 ug/mL; NI is no inhibition. In kind it is functional, organism-based. In short, it runs like this: as §1
Another test deals with Neisseria gonorrhoeae. In words: The minimum inhibitory concentration (MIC) that inhibits all visible growth of the Neisseria gonorrhoeae (bacteria). In kind it is functional. In short, it runs like this:
as §1

The test system of the next test is Enterococcus faecalis. Description: The minimum inhibitory concentration (MIC) that inhibits all visible growth of the Enterococcus faecalis (bacteria) at 64 ug/mL; NI is no inhibition. In kind it is functional, organism-based. A digest of the protocol: as §1
A further test concerns Staphylococcus aureus. In words: The minimum inhibitory concentration (MIC) that inhibits all visible growth of the Staphylococcus aureus (bacteria) at 64 ug/mL; NI is no inhibition. In kind it is functional, organism-based. In short, it runs like this: as §1
A further test relates to Escherichia coli. In words: The minimum inhibitory concentration (MIC) that inhibits all visible growth of the Escherichia coli (bacteria) at 64 ug/mL; NI is no inhibition. The class given is functional, organism-based. In short, it runs like this:
as §1

The test system of test [3] is Stenotrophomonas maltophilia. In words: The minimum inhibitory concentration (MIC) that inhibits all visible growth of the Stenotrophomonas maltophilia (bacteria) at 64 ug/mL; NI is no inhibition. The class given is functional, organism-based. In short, it runs like this: as §1
For another test, the system named is Cryptococcus neoformans. In words: Minimum inhibitory concentration (MIC) that inhibits all visible growth of the Cryptococcus neoformans (fungus) at 64 ug/mL; NI is no inhibition. The class given is functional, organism-based. In short, it runs like this:
as §1

A further test deals with Streptococcus pneumoniae. In words: The minimum inhibitory concentration (MIC) that inhibits all visible growth of the Streptococcus pneumoniae (bacteria). The class given is functional. A digest of the protocol:
as §1

The subject of test [4] is P388. Description: In vitro inhibition of P388 (murine leukemia) cell proliferation. The note with it: Mus musculus, read-out: ED50 (the source's name). The class given is functional.
The test system of test [5] is KM-20L2. Description: In vitro growth inhibition of KM20L2 cell line. The class given is functional. The note with it: Homo sapiens.
Test [6] concerns SF-268. In words: In vitro growth inhibition of central nervous system SF-268 cell line. The settings on record: Homo sapiens. The class given is functional.
Test [7] concerns BXPC-3. Description: In vitro growth inhibition of BXPC-3 (human pancreatic adenocarcinoma) cell line. The class given is functional.
Test [8] concerns the target T1, Tubulin (Bos taurus) (UniProt Q6B856+Q862L2+Q862F3). In words: Inhibition of radiolabeled [3H]colchicine binding to tubulin at a concentration of 5 uM of the compound. The class given is protein assay. A digest of the protocol: (§2)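 [3H]colchicine 5.0 µM incubated with tubulin 1.0 µM plus inhibitor at the stated level, 10 min at 37 °C, then colchicine binding measured. Reported as percent inhibition.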

Test [9] has as its system KM-20L2. Description: Cell growth inhibition of colon KM20L2 cells, expressed as 50% reduction in the net protein increase. The note with it: Homo sapiens. In kind it is functional. In short, it runs like this:
(§3)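 Human tumour lines kept in 5% FBS/RPMI-1640, plated and incubated 24 h before compound dilutions were added. Exposure 48 h, then TCA fixation, washing and sulforhodamine B staining, with optical density read on a plate reader. GI50 is the concentration giving a 50% reduction in net protein increase, calculated from the OD data.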

A further test relates to NCI-H460. In words: Cell growth inhibition of lung-NSC NCI-H460 cells, expressed as 50% reduction in the net protein increase. In kind it is functional. The settings on record: Homo sapiens. In short, it runs like this:
as §3

A further test concerns the target Tubulin (Bos taurus, UniProt Q6B856+Q862L2+Q862F3). Description: Inhibition of tubulin polymerization reported as IC50. In kind it is functional. In short, it runs like this:
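Tubulin at 10 µM with a range of drug concentrations. Extent of assembly read after 20 min at 30 °C. IC50 taken from the concentration needed to halve assembly.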

The target of test [10] is T1, Tubulin (Bos taurus). In words: Inhibition of radiolabeled [3H]colchicine binding to tubulin at a concentration of 2 uM of the compound. In kind it is protein assay. A digest of the protocol: as §2
Test [11] deals with P388. In words: Evaluated for cell growth inhibition of the mouse leukemia P388 cells in 10% horse serum/Fisher media. The class given is functional. The note with it: read-out: ED50 (the source's name). In short, it runs like this: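 Murine P388 leukaemia cells grown in 10% horse serum/Fisher medium, incubated 24 h, then compound dilutions added. After 48 h, cells counted on a Coulter Z1 particle counter and the ED50 for growth inhibition calculated.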

Test [12] relates to SF-268. In words: Cell growth inhibition of central nervous system (CNS) SF-268 cells, expressed as 50% reduction in the net protein increase. The note with it: Homo sapiens. In kind it is functional. In short, it runs like this:
as §3

For test [13], the system named is DU-145. Description: Cell growth inhibition of prostate DU-145 cells, expressed as 50% reduction in the net protein increase. In kind it is functional. The settings on record: Homo sapiens. In short, it runs like this: as §3
Test [14] relates to BXPC-3. Description: Cell growth inhibition against pancreatic BXPC-3 cells, 50% reduction in the net protein increase. In kind it is functional. The settings on record: Homo sapiens. A digest of the protocol: as §3

Consider `COc1cc(O)cc(C(=O)c2ccc(O)cc2)c1`, for which the MIC result with Candida albicans, with Micrococcus luteus, with Enterobacter cloacae, in the test with Enterococcus faecalis, in the test with Staphylococcus aureus and with Escherichia coli was “inactive” in each case. For the same compound, the MIC entry (in test [3]; in the test with Cryptococcus neoformans) was “inactive” throughout. Besides, the GI50 with DU-145 [1] was found to be 16.5 µg/mL (≈ 67.6 µM); in the test with MCF7 it was 26.8 µg/mL (≈ 110 µM); in test [2], 12.1 µg/mL (≈ 49.5 µM); in the test with KM-20L2 [5], 31.6 µg/mL (≈ 129 µM); in the test with SF-268 [6], 26.4 µg/mL (≈ 108 µM); in the test on BXPC-3 [7] it was 21.7 µg/mL (≈ 88.8 µM). The minimal inhibitory concentration (MIC) in the test with Neisseria gonorrhoeae was determined as 32 µg/mL (≈ 131 µM); against Streptococcus pneumoniae, 64 µg/mL (≈ 262 µM). Also, the EC50 with P388 [4] came out at 26.2 µg/mL (≈ 107 µM).

`COc1ccc(/C=C\c2cc(O)cc(OC)c2)cc1` had a concentration for 50% growth inhibition (GI50) in test [2] of 0.72 µg/mL (≈ 2.81 µM). The EC50 in the test on P388 [4] came out at 3.82 µg/mL (≈ 14.9 µM).

For the compound `COc1ccc(/C=C\c2cc(O)cc(O)c2)cc1`, the GI50 with DU-145 [1] was 10.6 µg/mL (≈ 43.8 µM); in the test with MCF7 it was 12.7 µg/mL (≈ 52.4 µM); in test [2] it was 6.4 µg/mL (≈ 26.4 µM); with KM-20L2 [5], 17.7 µg/mL (≈ 73.1 µM); with SF-268 [6], 15.6 µg/mL (≈ 64.4 µM); in the test on BXPC-3 [7], 14.1 µg/mL (≈ 58.2 µM). It took 16 µg/mL (≈ 66 µM) to inhibit growth in the test with Neisseria gonorrhoeae (MIC). Also, the EC50 in the test on P388 [4] is 2.75 µg/mL (≈ 11.4 µM).

As to `O=C(c1ccc(O)cc1)c1cc(O)cc(O)c1`, the GI50 in the test on DU-145 [1] is 15 µg/mL (≈ 65.2 µM); with MCF7 it was 30.6 µg/mL (≈ 133 µM); in test [2], 25 µg/mL (≈ 109 µM); in the test on KM-20L2 [5], 24.5 µg/mL (≈ 106 µM); with SF-268 [6] it was 22.3 µg/mL (≈ 96.9 µM); with BXPC-3 [7], 20.5 µg/mL (≈ 89 µM). The MIC in the test on Streptococcus pneumoniae came out at 64 µg/mL (≈ 278 µM). Further, the EC50 in the test with P388 [4] is over 100 µg/mL.

Turning to `COc1ccc(C(O)c2cc(OC)cc(OC)c2)cc1` (stereo not drawn), the 50% growth inhibitory concentration (GI50) in the test with DU-145 [1] came out at 23.2 µg/mL (≈ 84.6 µM); in test [2] it was 21.7 µg/mL (≈ 79.1 µM); with KM-20L2 [5] it was 21 µg/mL (≈ 76.6 µM); in the test with SF-268 [6], 23.3 µg/mL (≈ 84.9 µM); with BXPC-3 [7], 16.1 µg/mL (≈ 58.7 µM). Moreover, the EC50 in the test on P388 [4] worked out at 20.2 µg/mL (≈ 73.6 µM).

In the case of `COc1cc(/C=C\c2ccc(OP(=O)(OCc3ccccc3)OCc3ccccc3)cc2)cc(OC)c1`, the 50% growth inhibitory concentration (GI50) with DU-145 [1] came out at 35.6 µg/mL (≈ 68.9 µM); in the test on MCF7, 9 µg/mL (≈ 17.4 µM); in test [2], 10.7 µg/mL (≈ 20.7 µM); in the test with KM-20L2 [5] it was 24.7 µg/mL (≈ 47.8 µM); in the test with SF-268 [6] it was 38.5 µg/mL (≈ 74.5 µM); in the test on BXPC-3 [7], 5.4 µg/mL (≈ 10.5 µM). In the test on P388 [4], the EC50 amounted to 4.45 µg/mL (≈ 8.62 µM).

Consider `COc1ccc(C(=O)c2cc(OC)c(OC)c(OC)c2)cc1O` [PHENSTATIN], for which the inhibition was 85% at Tubulin (Bos taurus) [8] and 73% at Tubulin (Bos taurus) [10]. Also, the GI50 in the test on KM-20L2 [9] worked out at 0.04 µg/mL (≈ 0.126 µM); in the test with NCI-H460 it was 0.0057 µg/mL (≈ 0.0179 µM); in the test with SF-268 [12] it was 0.052 µg/mL (≈ 0.163 µM). The half-inhibitory concentration (IC50) against Tubulin was determined as 1100 nM. Besides, in the test on P388 [11], the EC50 was 0.0033 µg/mL (≈ 0.0104 µM).

Take `COc1ccc(/C=C\c2cc(OC)cc(OC)c2)cc1` [8Z-3,4',5-TRIMETHOXYSTILBENE]: the concentration for 50% growth inhibition (GI50) in the test with DU-145 [13] was determined as 0.0054 µg/mL (≈ 0.02 µM); with BXPC-3 [14], 0.0034 µg/mL (≈ 0.0126 µM); with NCI-H460, 0.0028 µg/mL (≈ 0.0104 µM); in the test on SF-268 [12] it was 0.0044 µg/mL (≈ 0.0163 µM). In addition, the inhibition is 95% on Tubulin (Bos taurus) [8] and 88% at Tubulin (Bos taurus) [10]. In addition, the IC50 against Tubulin was found to be 1800 nM. The EC50 in the test on P388 [11] was determined as 0.0262 µg/mL (≈ 0.0969 µM).
